# In ChEMBL document CHEMBL4715736, “Identification of anticancer agents based on the thieno[2,3-b]pyridine and 1H-pyrazole molecular scaffolds” (2016):
# Tests used:
# Assay type in all cases: functional
# HCT-15 [1] = experiment: Growth inhibition of human HCT-15 cells assessed as cell growth at 0.01 uM incubated for 48 hrs by sulforhodamine B assay relative to control; details: read-out: Activity
# SF-295 = experiment: Growth inhibition of human SF-295 cells assessed as cell growth at 100 uM incubated for 48 hrs by sulforhodamine B assay relative to control; details: read-out: Activity
# A549 = experiment: Growth inhibition of human A549/ATCC cells incubated for 48 hrs by sulforhodamine B assay; details: for CC50: read-out: LC50 (the source's name)
# Summary of the method: (§1)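 NCI Developmental Therapeutics Program NCI60 panel. Compounds that were active in the 10 µM one-dose screen went on to dose–response testing. Growth at each concentration is expressed relative to untreated control (100%). GI50 (concentration giving 50% of maximal inhibition of proliferation) and TGI (concentration giving total growth inhibition) were derived from the curves.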
# NCI-H522 = experiment: Growth inhibition of human NCI-H522 cells assessed as cell growth at 0.1 uM incubated for 48 hrs by sulforhodamine B assay relative to control; details: read-out: Activity
# SNB-19 = experiment: Growth inhibition of human SNB-19 cells assessed as cell growth at 0.1 uM incubated for 48 hrs by sulforhodamine B assay relative to control; details: read-out: Activity
# RXF 393 [2] = experiment: Growth inhibition of human RXF 393 cells assessed as cell growth at 1 uM incubated for 48 hrs by sulforhodamine B assay relative to control; details: read-out: Activity
# MDA-MB-468 [3] = experiment: Growth inhibition of human MDA-MB-468 cells assessed as cell growth at 100 uM incubated for 48 hrs by sulforhodamine B assay relative to control; details: read-out: Activity
# RXF 393 [4] = experiment: Growth inhibition of human RXF 393 cells assessed as cell growth at 0.1 uM incubated for 48 hrs by sulforhodamine B assay relative to control; details: read-out: Activity
# HOP-62 = experiment: Growth inhibition of human HOP-62 cells incubated for 48 hrs by sulforhodamine B assay
# Summary of the method: (§2)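 NCI60 panel at the NCI Developmental Therapeutics Program. Only compounds active in the 10 µM screen went to dose-response testing. GI50, the concentration giving 50% of maximal inhibition of proliferation, and TGI, the concentration giving total growth inhibition, were derived from the dose-response curves.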
# SN12C = experiment: Growth inhibition of human SN12C cells incubated for 48 hrs by sulforhodamine B assay; details: for CC50: read-out: LC50 (the source's name)
# Summary of the method: (§3)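 NCI DTP 60-line human tumour panel. Dose-response curves were run only for ligands active in the initial 10 µM screen. GI50 (concentration giving 50% of maximal inhibition of proliferation) and TGI (concentration giving total growth inhibition) were derived from these curves.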
# SNB-75 = experiment: Growth inhibition of human SNB-75 cells assessed as cell growth at 0.01 uM incubated for 48 hrs by sulforhodamine B assay relative to control; details: read-out: Activity
# T47D = experiment: Growth inhibition of human T47D cells assessed as cell growth at 1 uM incubated for 48 hrs by sulforhodamine B assay relative to control; details: read-out: Activity
# SW-620 [5] = experiment: Growth inhibition of human SW-620 cells assessed as cell growth at 0.01 uM incubated for 48 hrs by sulforhodamine B assay relative to control; details: read-out: Activity
# HOP-92 = experiment: Growth inhibition of human HOP-92 cells incubated for 48 hrs by sulforhodamine B assay; summary of the method: as §2
# RPMI-8226 [6] = experiment: Growth inhibition of human RPMI-8226 cells assessed as cell growth at 100 uM incubated for 48 hrs by sulforhodamine B assay relative to control; details: read-out: Activity
# SK-OV-3 [7] = experiment: Growth inhibition of human SK-OV-3 cells assessed as cell growth at 1 uM incubated for 48 hrs by sulforhodamine B assay relative to control; details: read-out: Activity
# CAKI-1 = experiment: Growth inhibition of human CAKI-1 cells assessed as cell growth at 1 uM incubated for 48 hrs by sulforhodamine B assay relative to control; details: read-out: Activity; summary of the method: as §1
# RPMI-8226 [8] = experiment: Growth inhibition of human RPMI-8226 cells assessed as cell growth at 1 uM incubated for 48 hrs by sulforhodamine B assay relative to control; details: read-out: Activity
# SW-620 [9] = experiment: Growth inhibition of human SW-620 cells incubated for 48 hrs by sulforhodamine B assay; summary of the method: as §3
# M14 = experiment: Growth inhibition of human M14 cells assessed as cell growth at 0.01 uM incubated for 48 hrs by sulforhodamine B assay relative to control; details: read-out: Activity
# PC-3 = experiment: Growth inhibition of human PC-3 cells assessed as cell growth at 0.1 uM incubated for 48 hrs by sulforhodamine B assay relative to control; details: read-out: Activity
# SK-MEL-28 = experiment: Growth inhibition of human SK-MEL-28 cells assessed as cell growth at 0.01 uM incubated for 48 hrs by sulforhodamine B assay relative to control; details: read-out: Activity
# UO-31 = experiment: Growth inhibition of human UO-31 cells incubated for 48 hrs by sulforhodamine B assay; details: for CC50: read-out: LC50 (the source's name); summary of the method: as §3
# MDA-MB-468 [10] = experiment: Growth inhibition of human MDA-MB-468 cells assessed as cell growth at 1 uM incubated for 48 hrs by sulforhodamine B assay relative to control; details: read-out: Activity
# 786-0 = experiment: Growth inhibition of human 786-0 cells assessed as cell growth at 0.1 uM incubated for 48 hrs by sulforhodamine B assay relative to control; details: read-out: Activity; summary of the method: as §1
# LOX IMVI = experiment: Growth inhibition of human LOX IMVI cells assessed as cell growth at 0.1 uM incubated for 48 hrs by sulforhodamine B assay relative to control; details: read-out: Activity
# HCT-15 [11] = experiment: Growth inhibition of human HCT-15 cells assessed as cell growth at 1 uM incubated for 48 hrs by sulforhodamine B assay relative to control; details: read-out: Activity
# SF-268 = experiment: Growth inhibition of human SF-268 cells assessed as cell growth at 1 uM incubated for 48 hrs by sulforhodamine B assay relative to control; details: read-out: Activity
# TK-10 = experiment: Growth inhibition of human TK-10 cells incubated for 48 hrs by sulforhodamine B assay; details: for CC50: read-out: LC50 (the source's name); summary of the method: as §3
# HT-29 = experiment: Growth inhibition of human HT-29 cells assessed as cell growth at 0.1 uM incubated for 48 hrs by sulforhodamine B assay relative to control; details: read-out: Activity
# NCI-H23 = experiment: Growth inhibition of human NCI-H23 cells assessed as cell growth at 0.1 uM incubated for 48 hrs by sulforhodamine B assay relative to control; details: read-out: Activity
# SF-539 = experiment: Growth inhibition of human SF-539 cells assessed as cell growth at 100 uM incubated for 48 hrs by sulforhodamine B assay relative to control; details: read-out: Activity
# KM12 = experiment: Growth inhibition of human KM12 cells assessed as cell growth at 0.1 uM incubated for 48 hrs by sulforhodamine B assay relative to control; details: read-out: Activity
# SK-OV-3 [12] = experiment: Growth inhibition of human SK-OV-3 cells incubated for 48 hrs by sulforhodamine B assay; details: for CC50: read-out: LC50 (the source's name); summary of the method: as §3
# SR = experiment: Growth inhibition of human SR cells assessed as cell growth at 100 uM incubated for 48 hrs by sulforhodamine B assay relative to control; details: read-out: Activity
smiles,measurement,setting,value
Cc1cc(C)c(NC(=O)c2sc3nc4c(cc3c2N)CN(Cc2ccccc2)CC4)c(C)c1,growth at 0.01 µM,HCT-15 [1],93%
same,growth at 100 µM,SF-295,-2%
same,GI50,A549,4.11 µM
same,TGI,A549,> 100 µM
same,CC50,A549,> 100 µM
same,growth at 0.1 µM,NCI-H522,97%
same,growth at 0.1 µM,SNB-19,96%
same,growth at 1 µM,RXF 393 [2],78%
same,growth at 100 µM,MDA-MB-468 [3],-1%
same,growth at 0.1 µM,RXF 393 [4],89%
same,GI50,HOP-62,7.73 µM
same,LC50,HOP-62,> 100 µM
same,TGI,HOP-62,> 100 µM
same,GI50,SN12C,5.6 µM
same,TGI,SN12C,> 100 µM
same,CC50,SN12C,> 100 µM
same,growth at 0.01 µM,SNB-75,82%
same,growth at 1 µM,T47D,77%
same,growth at 0.01 µM,SW-620 [5],95%
same,GI50,HOP-92,0.877 µM
same,LC50 (concentration killing 50% of the starting cells),HOP-92,> 100 µM
same,TGI,HOP-92,42.6 µM
same,growth at 100 µM,RPMI-8226 [6],-11%
same,growth at 1 µM,SK-OV-3 [7],88%
same,growth at 1 µM,CAKI-1,76%
same,growth at 1 µM,RPMI-8226 [8],87%
same,GI50,SW-620 [9],2.6 µM
same,LC50 (concentration killing 50% of cells),SW-620 [9],> 100 µM
same,TGI,SW-620 [9],17.1 µM
same,growth at 0.01 µM,M14,91%
same,growth at 0.1 µM,PC-3,93%
same,growth at 0.01 µM,SK-MEL-28,97%
same,GI50,UO-31,4.78 µM
same,TGI,UO-31,93.9 µM
same,CC50,UO-31,> 100 µM
same,growth at 1 µM,MDA-MB-468 [10],63%
same,growth at 0.1 µM,786-0,92%
same,growth at 0.1 µM,LOX IMVI,105%
same,growth at 1 µM,HCT-15 [11],68%
same,growth at 1 µM,SF-268,92%
same,GI50,TK-10,5.06 µM
same,TGI,TK-10,> 100 µM
same,CC50,TK-10,> 100 µM
same,growth at 0.1 µM,HT-29,100%
same,growth at 0.1 µM,NCI-H23,103%
same,growth at 100 µM,SF-539,-45%
same,growth at 0.1 µM,KM12,103%
same,GI50,SK-OV-3 [12],5.35 µM
same,TGI,SK-OV-3 [12],> 100 µM
same,CC50,SK-OV-3 [12],> 100 µM
same,growth at 100 µM,SR,-16%
Nc1c(C(=O)Nc2ccccc2)sc2nc3c(cc12)CN(Cc1ccccc1)CC3,growth at 0.01 µM,HCT-15 [1],102%
same,growth at 100 µM,SF-295,12%
same,GI50,A549,13.9 µM
same,TGI,A549,> 100 µM
same,CC50,A549,> 100 µM
same,growth at 0.1 µM,NCI-H522,87%
same,growth at 0.1 µM,SNB-19,94%
same,growth at 1 µM,RXF 393 [2],87%
same,growth at 100 µM,MDA-MB-468 [3],22%
same,growth at 0.1 µM,RXF 393 [4],94%
same,GI50,HOP-62,4.11 µM
same,LC50,HOP-62,> 100 µM
same,TGI,HOP-62,33.3 µM
same,GI50,SN12C,65.7 µM
same,TGI,SN12C,> 100 µM
same,CC50,SN12C,> 100 µM
same,growth at 0.01 µM,SNB-75,91%
same,growth at 1 µM,T47D,83%
same,growth at 0.01 µM,SW-620 [5],98%
same,GI50,HOP-92,2.48 µM
same,LC50 (concentration killing 50% of the starting cells),HOP-92,> 100 µM
same,TGI,HOP-92,20.4 µM
same,growth at 100 µM,RPMI-8226 [6],42%
same,growth at 1 µM,SK-OV-3 [7],96%
same,growth at 1 µM,CAKI-1,87%
same,growth at 1 µM,RPMI-8226 [8],93%
same,GI50,SW-620 [9],20.8 µM
same,LC50 (concentration killing 50% of cells),SW-620 [9],> 100 µM
same,TGI,SW-620 [9],> 100 µM
same,growth at 0.01 µM,M14,98%
same,growth at 0.1 µM,PC-3,91%
same,growth at 0.01 µM,SK-MEL-28,100%
same,GI50,UO-31,6.14 µM
same,TGI,UO-31,> 100 µM
same,CC50,UO-31,> 100 µM
same,growth at 1 µM,MDA-MB-468 [10],87%
same,growth at 0.1 µM,786-0,90%
same,growth at 0.1 µM,LOX IMVI,102%
same,growth at 1 µM,HCT-15 [11],94%
same,growth at 1 µM,SF-268,85%
same,GI50,TK-10,4.09 µM
same,TGI,TK-10,54.7 µM
same,CC50,TK-10,> 100 µM
same,growth at 0.1 µM,HT-29,101%
same,growth at 0.1 µM,NCI-H23,101%
same,growth at 100 µM,SF-539,11%
same,growth at 0.1 µM,KM12,95%
same,GI50,SK-OV-3 [12],3.53 µM
same,TGI,SK-OV-3 [12],> 100 µM
same,CC50,SK-OV-3 [12],> 100 µM
same,growth at 100 µM,SR,19%
